Laboratory results as given in ChEMBL document CHEMBL4145570, “Structures and Biological Evaluation of Monoterpenoid Glycosides from the Roots of Paeonia lactiflora” (J Nat Prod, 2018).
Activity calls are given as the source filed them. No cut-off for these calls is given here.

What was measured:
A549 = assay: Cytotoxicity against human A549 cells assessed as decrease in cell viability at 10 uM after 24 hrs by MTT assay; format: functional, cell-based
RAW264.7 [1] = assay: Antiinflammatory activity in mouse RAW264.7 cells assessed as inhibition of LPS-induced NO production at 20 uM relative to control; format: functional
RAW264.7 [2] = assay: Antiinflammatory activity in mouse RAW264.7 cells assessed as inhibition of LPS-induced NO production at 60 uM relative to control; format: functional
RAW264.7 [3] = assay: Antiinflammatory activity in mouse RAW264.7 cells assessed as inhibition of LPS-induced NO production at 40 uM relative to control; format: functional
RAW264.7 [4] = assay: Antiinflammatory activity in mouse RAW264.7 cells assessed as inhibition of LPS-induced NO production; format: functional, cell-based
Method in brief: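 NO release measured in LPS-stimulated RAW264.7 macrophages alongside an unstimulated control group; IC50 derived; dexamethasone as positive control.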

RAW264.7 [5] = assay: Cytotoxicity against mouse RAW264.7 cells up to 100 uM; format: cell-based
Method in brief: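 Viability assessed in LPS-stimulated RAW264.7 macrophages during the NO-production assay, at concentrations up to 100 μM.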

HepG2 = assay: Protection against acetaminophen-induced cell injury in human HepG2 cells at 10 uM after 24 hrs by MTT assay; format: functional, cell-based
Bel-7402 = assay: Cytotoxicity against human Bel7402 cells assessed as decrease in cell viability at 10 uM after 24 hrs by MTT assay; format: functional, cell-based
BGC-823 = assay: Cytotoxicity against human BGC823 cells assessed as decrease in cell viability at 10 uM after 24 hrs by MTT assay; format: functional, cell-based
RAW264.7 [6] = assay: Antiinflammatory activity in mouse RAW264.7 cells assessed as inhibition of LPS-induced NO production at 80 uM relative to control; format: functional
A2780 = assay: Cytotoxicity against human A2780 cells assessed as decrease in cell viability at 10 uM after 24 hrs by MTT assay; format: functional, cell-based
Peritoneal macrophage = assay: Inhibition of LPS-induced TNFalpha secretion in C57BL6J mouse peritoneal macrophages at 10 uM after 24 hrs; format: functional, cell-based
[7] = biological target: T1, Tyrosine-protein phosphatase non-receptor type 1 (Homo sapiens) (UniProt P18031); assay: Inhibition of PTP1B (unknown origin) at 10 uM
T1 sequence (whole entry): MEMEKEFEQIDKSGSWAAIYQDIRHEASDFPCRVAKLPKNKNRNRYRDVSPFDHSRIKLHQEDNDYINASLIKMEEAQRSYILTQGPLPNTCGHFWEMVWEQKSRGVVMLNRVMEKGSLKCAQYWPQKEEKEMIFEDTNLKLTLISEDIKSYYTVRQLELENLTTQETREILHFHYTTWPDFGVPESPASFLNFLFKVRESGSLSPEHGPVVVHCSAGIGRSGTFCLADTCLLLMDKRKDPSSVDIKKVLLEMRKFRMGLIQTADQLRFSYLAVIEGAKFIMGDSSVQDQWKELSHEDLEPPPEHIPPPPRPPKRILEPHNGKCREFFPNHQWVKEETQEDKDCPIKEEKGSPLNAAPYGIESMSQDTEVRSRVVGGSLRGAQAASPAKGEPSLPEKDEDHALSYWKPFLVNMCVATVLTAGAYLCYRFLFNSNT

RAW264.7 [8] = assay: Antiinflammatory activity in mouse RAW264.7 cells assessed as inhibition of LPS-induced NO production at 10 uM relative to control; format: functional
HCT-8 = assay: Cytotoxicity against human HCT8 cells assessed as decrease in cell viability at 10 uM after 24 hrs by MTT assay; format: functional, cell-based

Compound | Activity (A549) | inhibition at 20 µM (RAW264.7 [1]) [%] | inhibition at 60 µM (RAW264.7 [2]) [%] | inhibition at 40 µM (RAW264.7 [3]) [%] | IC50 (RAW264.7 [4]) [µM] | Activity (RAW264.7 [5]) | Activity (HepG2) | Activity (Bel-7402) | Activity (BGC-823) | inhibition at 80 µM (RAW264.7 [6]) [%] | Activity (A2780) | inhibition (Peritoneal macrophage) | inhibition [7] | inhibition at 10 µM (RAW264.7 [8]) [%] | Activity (HCT-8)
C[C@]1(C(=O)OC[C@H]2O[C@@H](O[C@]34CC5C3(COC(=O)c3ccccc3)[C@H]3O[C@]5(O)C[C@]4(C)O3)[C@H](O)[C@@H](O)[C@@H]2O)[C@@H]2CC[C@@H](CO)[C@H]1C2 | inactive | 20.9 | 39.5 | 22.1 | > 100 | Non-Toxic | inactive | inactive | inactive | 40.7 | inactive | inactive | inactive | 19.7 | inactive
CC1=CC(=O)[C@H]2C[C@@]1(O[C@@H]1O[C@H](CO)[C@@H](O)[C@H](O)[C@H]1O)C2(C)COC(=O)c1ccccc1 (stereo partly specified) | inactive | 19.3 | 45.9 | 26 | 64.8 | Non-Toxic | inactive | inactive | inactive | 61.7 | inactive | inactive | inactive | 25.7 | inactive
CC1(C)[C@@H]2C[C@H]1[C@@H](O)C[C@@H]2C(=O)OC[C@H]1O[C@@H](O[C@]23CC4C2(COC(=O)c2ccccc2)[C@H]2O[C@]4(O)C[C@]3(C)O2)[C@H](O)[C@@H](O)[C@@H]1O | inactive | 23.3 | 38.7 | 27.5 | > 100 | Non-Toxic | inactive | inactive | inactive | 40.8 | inactive | inactive | inactive | 8.58 | inactive
C[C@]12CC(=O)[C@H]3C[C@@]1(O[C@@H]1O[C@H](CO)[C@@H](O)[C@H](O)[C@H]1O)O[C@@H](O2)[C@H]3COC(=O)c1ccccc1 | inactive | 29.6 | 49.9 | 34.9 | 60.1 | Non-Toxic | inactive | inactive | inactive | 61 | inactive | inactive | inactive | 28 | inactive
C=C[C@@](C)(O)CC/C=C(\C)C(=O)OC[C@H]1O[C@@H](O[C@]23CC4C2(COC(=O)c2ccccc2)[C@H]2O[C@]4(O)C[C@]3(C)O2)[C@H](O)[C@@H](O)[C@@H]1O | inactive | 22.6 | 38.1 | 28.1 | > 100 | Non-Toxic | inactive | inactive | inactive | 41.3 | inactive | inactive | inactive | 9.85 | inactive
CC(C)c1ccc(CO[C@@H]2O[C@H](CO[C@@H]3O[C@@H](C)[C@H](O)[C@@H](O)[C@H]3O)[C@@H](O)[C@H](O)[C@H]2O)cc1 | inactive | 23.6 | 38.7 | 31.1 | 97.5 | Non-Toxic | inactive | inactive | inactive | 52.4 | inactive | inactive | inactive | 22.2 | inactive
CC1=CC(=O)[C@H]2C[C@]1(O[C@@H]1O[C@H](COC(=O)c3ccccc3)[C@@H](O)[C@H](O)[C@H]1O)C2(C)CO (stereo partly specified) | inactive | 16.2 | 31.9 | 18.3 | > 100 | Non-Toxic | inactive | inactive | inactive | 45 | inactive | inactive | inactive | 12.8 | inactive
C[C@@H]1C[C@H]2[C@@H]3CCC4=CC(=O)C=C[C@]4(C)[C@@]3(F)[C@@H](O)C[C@]2(C)[C@@]1(O)C(=O)CO [DEXAMETHASONE] |  |  |  |  | 8.3 |  |  |  |  |  |  |  |  |  | 
CC(C)=CCC/C(C)=C/C(=O)O[C@@H]1O[C@H](CO[C@@H]2O[C@@H](C)[C@H](O)[C@@H](O)[C@H]2O)[C@@H](O)[C@H](O)[C@H]1O | inactive | 21.4 | 33.4 | 29.2 | > 100 | Non-Toxic | inactive | inactive | inactive | 41 | inactive | inactive | inactive | 21.4 | inactive
C[C@]1(C(=O)OC[C@H]2O[C@@H](O[C@]34CC5C3(COC(=O)c3ccccc3)[C@H]3O[C@]5(O)C[C@]4(C)O3)[C@H](O)[C@@H](O)[C@@H]2O)[C@@H]2CC[C@H](CO)[C@H]1C2 | inactive | 22.8 | 29.3 | 25.8 | > 100 | Non-Toxic | inactive | inactive | inactive | 44.6 | inactive | inactive | inactive | 16.5 | inactive
CC12C(=O)O[C@@]3(C)C[C@@H](O)[C@H]1C[C@]23O[C@@H]1O[C@H](COC(=O)c2ccccc2)[C@@H](O)[C@H](O)[C@H]1O | inactive | 24.4 | 34.8 | 28.2 | > 100 | Non-Toxic | inactive | inactive | inactive | 39.4 | inactive | inactive | inactive | 19.1 | inactive
